KCNK3 block: human KCNK3 channel inhibition, primary screen | AID 602410 | B-score at 10 µM | CHO-KCNK3 thallium flux, FluxOR fluorescence; active compounds read low | O14649 | hit rate 0.84% among 340,000;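 active = B-score under library mean minus 4 SD, starting fluorescence ratio at most library mean plus 5 SD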;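 note: more negative B-score means stronger inhibition of thallium flux through KCNK3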
Target sequence (O14649 whole entry, looked up): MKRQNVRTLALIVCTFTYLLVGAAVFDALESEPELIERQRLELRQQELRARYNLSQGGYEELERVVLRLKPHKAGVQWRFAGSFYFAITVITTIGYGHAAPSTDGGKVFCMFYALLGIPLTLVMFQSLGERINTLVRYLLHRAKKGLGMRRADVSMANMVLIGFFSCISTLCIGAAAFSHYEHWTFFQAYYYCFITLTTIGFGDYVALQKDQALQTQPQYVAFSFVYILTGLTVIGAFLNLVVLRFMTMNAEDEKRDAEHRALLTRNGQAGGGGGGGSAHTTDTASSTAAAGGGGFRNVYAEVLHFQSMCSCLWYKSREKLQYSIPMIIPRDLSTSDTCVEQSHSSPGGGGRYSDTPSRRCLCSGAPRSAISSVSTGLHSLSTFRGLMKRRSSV
KCNK9 block: inhibitors of human KCNK9 two-pore domain potassium channel | Q9NPC2 | HEK293 KCNK9, FluxOR thallium flux fluorescence; active compounds read low | B-score at 10 µM | hit rate 1.2% among 310,000 | AID 488922;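 active = ratio B-score over 3 SD below the library mean, with starting fluorescence within 5 SD of its mean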;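 note: negative B-score means less thallium flux so channel inhibition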
KCNQ1 act: human KCNQ1 channel potentiation or activation | CHO-K1 KCNQ1, thallium flux FluxOR fluorescence; active compounds read high | hit rate 0.35% among 310,000 | B-score at 10 µM | AID 2648 | P51787;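 active = fluorescence ratio B-score, a plate-corrected score, at least three library SD, with initial intensity B-score within 5 SD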
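Material: CHO-K1 cells stably expressing KCNQ1. Medium: assay buffer for compound exposure, DMSO matched across wells. Reagent: K+/Tl+ depolarizing stimulus. Compound dosing: single-concentration screen. Times: 37 °C overnight plating, 90-min dark dye load, 20-min compound pretreatment. Technique: FluxOR Tl+ flux fluorescence.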
KCNQ1 inh: inhibitors of human KCNQ1 potassium channel; CHO-K1 KCNQ1, FluxOR thallium flux fluorescence; active compounds read high; P51787; AID 2642; B-score at 10 µM; hit rate 1.3% among 310,000;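 active = compounds whose thallium flux B-score, printed positive for inhibition, exceeds three library SD while starting fluorescence stays within three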;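 note: channel opened by potassium depolarization with thallium stimulus after 20 min compound exposure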
PHOSPHO1 inh: blocks human PHOSPHO1 phosphatase activity; Q8TCT1; inhibition, % at 13.3 µM; hit rate 1.1% among 290,000; recombinant PHOSPHO1, absorbance phosphatase assay; in the data active = inhibition above about 60%
hERG protect: hERG (human) protection from proarrhythmic block; Q12809; CHO-hERG, FluxOR thallium flux, dofetilide IC70 present; activation (rescue from dofetilide block), less the hit threshold, % at 10 µM; hit rate 0.51% among 310,000;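 active = activation above the mean of controls blocked by dofetilide plus 5 SD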;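 note: thallium influx through hERG after potassium depolarization seen as dye fluorescence rise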
KCNK3 inh conf: human KCNK3 channel inhibition, confirmation assay; hit rate 99% among 2,400; CHO-KCNK3 thallium flux, FluxOR fluorescence; 0% buffer, 100% carvedilol maximal block; shares compounds with KCNK3 block; ratio percent of control, % at 10 µM;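 active = ratio percent of control, averaged over triplicates, above buffer control mean plus 5 SD, cut at about 64% in these data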;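 note: ratio is the fluorescence rise from min to max over baseline after thallium stimulus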
KCNK3 noninduced: activity in cells without induced KCNK3 expression | AID 651747 | hit rate 40% among 2,400 | non-induced KCNK3 parental cells, FluxOR thallium flux; active compounds read low | shares compounds with KCNK3 block | thallium flux ratio (lower = more inhibition) at 10 µM;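 active = thallium flux ratio, averaged over three wells, more than 5 SD below the buffer control mean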;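 note: host cells are CHO cells without KCNK3 induction; ratio is peak minus trough fluorescence over baseline then normalized to buffer controls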
* marks the source's active call; other numbers are inactive results; i = inactive; . = no result shown. Rows were chosen to be rich in hits. Some 4% of all compounds tested hit in one or more screens of this group.

SMILES	KCNK3 block	KCNK9 block	KCNQ1 act	KCNQ1 inh	PHOSPHO1 inh	hERG protect	KCNK3 inh conf	KCNK3 noninduced
O=C1/C(=C\c2ccc(O)cc2)SC(=S)N1/N=C/c1ccc(O)cc1	-8.8*	i	i	7*	8	-17	109*	0.15*
CCOC(=O)C1=C(C)OC(N)=C(C#N)C1c1cc(OC)c2c(c1)OCO2 (configuration not stated)	-9.7*	i	i	i	-7	-10	94*	i
S=c1[nH]nc(COc2ccccc2)n1Cc1ccccc1	i	i	i	i	8	-11	.	.
Cc1cc(OC(=O)c2ccc(S(=O)(=O)N3CCCC3)cc2)c([N+](=O)[O-])c(=O)[nH]1	i	i	i	i	43	-6	.	.
COc1ccccc1CNC(=O)Cc1csc(NC(=O)Nc2ccccc2OC)n1	-8.7*	i	i	i	.	-14	99*	i
CN(C(=S)Nc1ccc(F)cc1)C(c1ccccc1)c1ccccc1	-11*	i	i	i	16	-12	115*	i
O=C(O)C1CCCN1S(=O)(=O)c1ccc(F)cc1 (configuration not stated)	i	i	i	i	1	-3	.	.
CCOc1cc(N2CCOCC2)c(OCC)cc1NC(=O)C1=COCCO1	i	.	.	.	.	.	.	.
COC(=O)N1C(=O)[C@](c2ccc(OC)cc2)(C(C)C)N1C(=O)OC	i	i	i	i	5	-9	.	.
N#Cc1nc(-c2ccco2)oc1N1CCN(c2ccccc2)CC1	-11*	i	i	i	-14	-5	119*	i
CCn1c2ccccc2c2cc(NC(=O)c3cc(C)on3)ccc21	-10*	i	i	i	21	-8	123*	0.16*
O=C(Nc1cccc(S(=O)(=O)N2CCCCC2)c1)c1ccco1	i	.	.	.	.	.	.	.
C/C(=N\NC(=O)c1c(Cl)c(C)nn1C)c1ccc(NC(=O)C2CCC2)cc1	i	i	i	i	29	-8	.	.
COc1cc(NC(=O)c2cccnc2)c(Cl)cc1NC(=O)c1ccc(Cl)cc1	i	i	i	i	28	-1	.	.
Cc1nc(-c2ccccc2)sc1C(=O)CSc1ccc(F)cc1	-13*	i	i	i	-14	-12	96*	i
Cc1ccc(CNC(=O)c2ccc(Cn3cc(-c4ccc(C)cc4)nc3-c3ccncc3)cc2)cc1	i	i	i	i	20	-9	.	.
CCCc1cc(C(=O)Cc2ccc(C(=O)OCC)o2)c(O)cc1O	-11*	-17*	i	i	-8	-3	104*	0.13*
COc1ccc(OC)c(S(=O)(=O)NCC(c2ccco2)N2CCc3ccccc32)c1 (configuration not stated)	i	i	i	i	.	-7	.	.
CCc1ccc2c(c1)C1(NN=C(c3cccc4ccccc34)S1)C(=O)N2 (configuration not stated)	-13*	i	i	15*	-10	-2	149*	0.13*
N#C/C(=C\c1ccc(Cl)s1)C(=O)N1CCN(c2ccccc2)CC1	i	i	i	i	-6	-2	.	.
CSc1ccccc1NC(=O)c1cc(-c2cccnc2)nc2ccc(Br)cc12	-13*	i	i	i	25	-9	109*	0.15*
Cc1ccc2oc(=O)n(CCCOc3ccccc3C)c2c1	-11*	i	i	i	34	-15	121*	0.14*
COCCCNC(=S)NNC(=O)c1ccc2c(c1)OCO2	i	i	i	i	-137	-2	.	.
COc1cc(/C=C2\SC(c3ccc(C)cc3)=NC2=O)ccc1O	-9.4*	i	i	i	-35	-4	142*	0.099*
Cc1sc2ncnc(N3CCC(C(=O)Nc4nc(-c5cccs5)cs4)CC3)c2c1C	-8.9*	i	i	i	.	-18	94*	i
SMILES	KCNK3 block	KCNK9 block	KCNQ1 act	KCNQ1 inh	PHOSPHO1 inh	hERG protect	KCNK3 inh conf	KCNK3 noninduced
O=C(C=C(O)c1ccc(Cl)cc1)C(=O)NNC(=O)C(O)(c1ccccc1)c1ccccc1	i	.	.	.	.	.	.	.
C/C(=N\N1CCN(c2ccccc2)CC1)c1cccs1	i	i	i	i	37	-2	.	.
CC(C)COc1ccc(-c2nnc(-c3ccco3)o2)cc1	i	i	i	i	20	-4	.	.
N#Cc1cc2cc3ccccc3nc2n2c(=O)c3ccccc3nc12	-9.6*	i	i	i	17	-9	122*	0.12*
CC(=O)Nc1cc(Br)ccc1O	i	i	i	i	6	-7	.	.
COc1ccc(NC(=O)CSc2nnc(-c3ccncc3)n2CC2CCCO2)c(OC)c1 (configuration not stated)	i	i	i	i	-17	-8	.	.
COc1cc(-c2nc(CN(C)Cc3nnc(C)o3)c(C)o2)ccc1F	i	i	i	i	52	-7	.	.
Cc1ccccc1NC(=S)N(CCN(C)C)C(C)c1ccco1 (configuration not stated)	i	i	i	i	-32	-5	.	.
Cc1c(Cc2ccccc2)sc(/N=C/c2ccc3ccccc3c2)c1C(N)=O	i	.	.	.	-8	.	.	.
CCOc1cc(/C=C2\SC(=O)N(CC(=O)Nc3ccccc3F)C2=O)cc([N+](=O)[O-])c1O	i	i	i	i	29	-9	.	.
CC(C)C[C@H](NC(=O)[C@H]1N2C(=O)c3ccccc3C2SC1(C)C)C(=O)N[C@@H](Cc1ccccc1)C(=O)O (some centres not stated)	i	i	i	i	19	-5	.	.
Cc1ccc(CSCc2nc3ccccc3[nH]2)cc1	i	i	i	i	4	-3	.	.
COc1ccc(-c2[nH]ncc2CN(C)C(C)c2cccs2)c(F)c1 (configuration not stated)	-9.5*	i	i	i	40	-4	101*	i
CC(C)Cn1c(SCc2nc3ccccc3c(=O)[nH]2)nc2ccccc2c1=O	-10*	-6.7*	i	i	5	-11	102*	i

Assay outcomes (PubChem)
